PubChem BioAssay AID743238 (Broad Institute, 2013)
Out of some 360,000 compounds screened, about 200 (0.056%) were called active.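 The calls were made as follows: active = mean normalized replicate activation at least 10% and every replicate at or above 10%; inconclusive = only one of the two criteria met; inactive = mean below 10% and not all replicates reach 10%.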 The list comes from a sample in which actives are over-represented; it also holds similar structures and randomly drawn compounds.

Assay: activators of inactive X chromosome reactivation, primary screen, imaging, XiGFP fibroblasts, GFP high-content imaging, set 2 (AID 743238);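 also: 0% = median of on-plate neutral control wells and 100% = ellipticine 6 µM median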
Conditions: XiGFP mouse fibroblasts, % GFP-positive cells imaging, 3 d; at 7.58 µM; stronger effect = higher value; cells co-treated with 5-aza-dC sensitizer; scaled so ellipticine positive control = 100%
Procedure, shortened: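 System: XiGFP fibroblasts, SV40-immortalized. Medium: DMEM plus 5-aza-dC sensitizer. Doses: single point. Timing: 3 d treatment, 15 min room-temperature fixation. Control set: ellipticine 6 µM.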

| Structure (SMILES) | activation |
| --- | --- |
| O=C(C[C@@H]1CC[C@@H](NS(=O)(=O)c2ccc(F)cc2)[C@H](CO)O1)NCc1ccc(Cl)c(Cl)c1 | 0.0265% (inactive) |
| CC(C)C#Cc1cnc2c(c1)C(=O)N([C@@H](C)CO)C[C@@H](C)[C@H](CN(C)C(=O)CCN1CCCCC1)O2 | 0.409% (inactive) |
| CN(C)CCCNC(=O)C[C@@H]1C=C[C@H](NC(=O)c2ccccc2F)[C@H](CO)O1 | -0.107% (inactive) |
| Nc1c(C(=O)c2cccs2)sc2nsc(SCCN3CCCCC3)c12 | 114% (active) |
| CC(C)NC(=O)N1[C@H](C#N)[C@@H](c2ccc(-c3ccc(F)cc3)cc2)[C@H]1CO | 0.054% (inactive) |
| COc1ccc(S(=O)(=O)N(C)C[C@@H]2Oc3ccc(NC(=O)Cc4ccccc4)cc3CC(=O)N([C@@H](C)CO)C[C@H]2C)cc1 | -0.0685% (inactive) |
| C[C@H](CO)N1C[C@H](C)[C@H](CN(C)C(=O)c2ccncc2)Oc2cc(C#CC3(O)CCCC3)ccc2S1(=O)=O | 0.469% (inactive) |
| COc1ccc2c3c([nH]c2c1)[C@@H](CO)N(C(C)=O)CC31CCN(Cc2ccccc2Cl)CC1 | 0.131% (inactive) |
| CCCC(=O)N1CCC2(CC1)CN[C@H](CO)c1[nH]c3cc(OC)ccc3c12 | -0.018% (inactive) |
| CCCNC(=O)N1C[C@@H](C)[C@@H](OC)CN(C)C(=O)c2ccc(NC(=O)C3CCC3)cc2OC[C@@H]1C | -0.29% (inactive) |
| C[C@H]1CN([C@@H](C)CO)C(=O)c2cc(Br)cnc2O[C@H]1CN(C)Cc1cccc(F)c1 | 0.497% (inactive) |
| CCNC(=O)C[C@@H]1C=C[C@@H](NC(=O)C2CCOCC2)[C@@H](CO)O1 | 0.276% (inactive) |
| C[C@H](CO)N1C[C@H](C)[C@H](CN(C)S(=O)(=O)c2ccc(Cl)cc2)Oc2ccc(NC(=O)C3CCCCC3)cc2C1=O | -0.051% (inactive) |
| COc1cccc(-c2ccc([C@@H]3[C@H]4CN(C(=O)c5cccnc5)CC(=O)N4[C@H]3CO)cc2)c1 | 0.076% (inactive) |
| C[C@H]1CN([C@@H](C)CO)C(=O)c2ccccc2-c2ccccc2CO[C@H]1CN(C)Cc1ccc(-c2ccccc2)cc1 | 0.132% (inactive) |
| C[C@H](CO)N1C[C@H](C)[C@@H](CN(C)Cc2cccnc2)Oc2ncc(/C=C/c3ccccc3)cc2C1=O | -0.672% (inactive) |
| O=C(Nc1ccccc1F)N[C@@H]1CC[C@H](CCNC(=O)C2CC2)O[C@@H]1CO | 0.587% (inactive) |
| O=C(NC(Cc1ccc(O)cc1)C(=O)O)/C(=C/c1ccccc1)NC(=O)c1ccccc1 (stereo not given) | 0.249% (inactive) |
| C[C@H](NC(=O)C[C@H]1C=C[C@@H](NC(=O)C2CCOCC2)[C@@H](CO)O1)c1ccccc1 | 0.456% (inactive) |
| Cc1ccccc1CN(C)C[C@H]1OCc2cn(nn2)CCCC(=O)N([C@@H](C)CO)C[C@H]1C | 0.238% (inactive) |
| C[C@@H]1CCCCO[C@H](CN(C)Cc2ccc3c(c2)OCO3)[C@H](C)CN([C@@H](C)CO)C(=O)c2cc(NS(=O)(=O)c3cccs3)ccc2O1 | -0.019% (inactive) |
| COc1ccc2c3c([nH]c2c1)[C@@H](CO)N(Cc1cc(F)ccc1F)CC31CCN(C(=O)C2CCC2)CC1 | 0.358% (inactive) |
| CCOC(=O)c1sc2nc(CSc3ccccc3)[nH]c(=O)c2c1C | 21.4% (active) |
